Data: ChEMBL document CHEMBL3525935, “Inhibition of P-glycoprotein leads to improved oral bioavailability of compound K, an anticancer metabolite of red ginseng extract produced by gut microflora” (Drug Metab Dispos, 2012)
pIC50: −log10 of the molar value. Calls of active or inactive are those of the source. The calls are words filed in the database; no cut-off is given here.

How the values were obtained:
[1] = Permeability across apical to basolateral side in human Caco2 cells; settings: Caco-2
[2] = Efflux ratio of permeability from basolateral to apical side over apical to basolateral side in human Caco2 cells; settings: Caco-2
MDR1 [3] = experiment: Efflux ratio of permeability from basolateral to apical side over apical to basolateral side in MDCK2-MDR1 cells at 2 uM; format: ADME, cell-based, Canis lupus familiaris; settings: dog, MDCK-MDR1
In short: (§1)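 Monolayers of Caco-2 (TC7; TEER >445 Ω/cm² for quality control), parental MDCKII, or MDR1-MDCKII cells. Bidirectional transport of 2 μM substrate in HBSS, pH 7.4 on both sides. Outputs were Pa-b, Pb-a and efflux ratio Pb-a/Pa-b, plus mass-balance recovery. Intracellular amount was measured at the end of transport and normalised to lysate protein (BCA). Three independent experiments.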

MDR1 [4] = experiment: Permeability across apical to basolateral side in MDCK2-MDR1 cells at 2 uM; format: ADME, cell-based, Canis lupus familiaris, MDCK-II; settings: dog, MDCK-MDR1; read-out: permeability; in short: as §1
LM1 = experiment: Cytotoxicity against mouse LM1 cells assessed as cell growth inhibition upto 100 uM after 48 hrs by MTT assay; format: functional, cell-based
In short: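 LM1 cells, a metastatic line derived from A/J mice, grown in DMEM with 10% FBS, 2 mM glutamine, penicillin/streptomycin and 1% nonessential amino acids. Seeded at 5×10^3 cells/well in 96-well plates, fed daily, and used 2–3 days after seeding.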

[5] = Drug uptake in MDCK2 cells assessed as intracellular level measured per mg of protein at 2 uM; format: ADME, cell-based, Canis lupus familiaris; settings: dog, mdck-ii; in short: as §1
[6] = Cmax in MDR1a/b(-/-) FVB mouse at 10 mg/kg, po; format: ADME, organism-based; set-up: dose 10 mg/kg, route oral; settings: in vivo
In short: (§2)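 Male mice aged 6–10 weeks, MDR1a/b knockout or wild-type FVB, fasted overnight. Single 10 mg/kg gavage dose in an oral suspending vehicle. Ten timed tail-snip blood samples (20–25 μl) were taken under isoflurane. Blood levels were measured by UPLC-MS; the standard curve spanned 19.5 nM–10 μM, with LLOQ 9.8 nM. Five mice per group; mean ± S.D.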

[7] = Oral bioavailability in rat; format: ADME, organism-based; settings: in vivo
[8] = Half life in MDR1a/b(-/-) FVB mouse at 10 mg/kg, po; format: ADME, organism-based; set-up: dose 10 mg/kg, route oral; settings: in vivo; in short: as §2
[9] = Tmax in MDR1a/b(-/-) FVB mouse at 10 mg/kg, po; format: ADME, organism-based; set-up: dose 10 mg/kg, route oral; settings: in vivo; in short: as §2
MDR1 [10] = experiment: Permeability across basolateral to apical side in MDCK2-MDR1 cells at 2 uM; format: ADME, cell-based, Canis lupus familiaris, MDCK-II; settings: dog, MDCK-MDR1; read-out: permeability; in short: as §1
[11] = Drug uptake in human Caco2 cells assessed as intracellular level measured per mg of protein at 2 uM in presence of 50 uM verapamil P-gp inhibitor; format: ADME, cell-based; settings: caco-2, 2 µM
In short: (§3)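 Caco-2 (TC7) monolayers, 2 μM substrate transported in HBSS at pH 7.4. Cyclosporine A (20 μM) or verapamil (50 μM) was added to the apical side. Intracellular amount was measured at the end of transport and normalised to lysate protein (BCA), in nmol/mg. Three independent experiments.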

[12] = Mean residence time (infinity) in MDR1a/b(-/-) FVB mouse at 10 mg/kg, po; format: ADME, organism-based; set-up: dose 10 mg/kg, route oral; settings: in vivo; in short: as §2
[13] = Efflux ratio of permeability from basolateral to apical side over apical to basolateral side in human Caco2 cells at 2 uM; format: ADME, cell-based; settings: Caco-2; in short: as §1
[14] = Cmax in wildtype FVB mouse at 10 mg/kg, po; format: ADME, organism-based; set-up: dose 10 mg/kg, route oral; settings: in vivo; in short: as §2
[15] = Half life in wildtype FVB mouse at 10 mg/kg, po; format: ADME, organism-based; set-up: dose 10 mg/kg, route oral; settings: in vivo; in short: as §2
[16] = Efflux ratio of permeability from basolateral to apical side over apical to basolateral side in MDCK2 cells at 2 uM; format: ADME, cell-based, Canis lupus familiaris, MDCK-II; settings: dog, MDCK; in short: as §1
[17] = Permeability across basolateral to apical side in MDCK2 cells at 2 uM; format: ADME, cell-based, Canis lupus familiaris, MDCK-II; settings: dog, MDCK; read-out: permeability; in short: as §1
[18] = AUC (0 to time) in wildtype FVB mouse at 10 mg/kg, po; format: ADME, organism-based; set-up: dose 10 mg/kg, route oral; settings: plasma; in short: as §2
[19] = Drug recovery in MDCK2 cells at 2 uM; format: ADME, cell-based, Canis lupus familiaris, MDCK-II; settings: dog, MDCK; read-out: Drug recovery; in short: as §1
[20] = Drug elimination rate in MDR1a/b(-/-) FVB mouse at 10 mg/kg, po; format: ADME, organism-based; set-up: dose 10 mg/kg, route oral; settings: in vivo; in short: as §2
[21] = Mean residence time (infinity) in wildtype FVB mouse at 10 mg/kg, po; format: ADME, organism-based; set-up: dose 10 mg/kg, route oral; settings: in vivo; in short: as §2
[22] = AUC (0 to infinity) in wildtype FVB mouse at 10 mg/kg, po; format: ADME, organism-based; set-up: time infinity, dose 10 mg/kg, route oral; settings: plasma; in short: as §2
[23] = Tmax in wildtype FVB mouse at 10 mg/kg, po; format: ADME, organism-based; set-up: dose 10 mg/kg, route oral; settings: in vivo; in short: as §2
[24] = Drug recovery in human Caco2 cells at 2 uM; format: ADME, cell-based; settings: Caco-2, read-out: Drug recovery; in short: as §1
[25] = AUC (0 to time) in MDR1a/b(-/-) FVB mouse at 10 mg/kg, po; format: ADME, organism-based; set-up: dose 10 mg/kg, route oral; settings: plasma; in short: as §2
[26] = Permeability across basolateral to apical side in human Caco2 cells at 2 uM; format: ADME, cell-based; settings: Caco-2, read-out: permeability; in short: as §1
[27] = Drug uptake in human Caco2 cells assessed as intracellular level measured per mg of protein at 2 uM in presence of 20 uM cyclosporine A P-gp inhibitor; format: ADME, cell-based; settings: caco-2, 2 µM; in short: as §3
[28] = Permeability across apical to basolateral side in human Caco2 cells at 2 uM; format: ADME, cell-based; settings: Caco-2, read-out: permeability; in short: as §1
[29] = Cytotoxicity against mouse LM1 cells assessed as cell growth inhibition after 48 hrs by MTT assay; format: functional, cell-based; settings: LM1, 48 h
[30] = AUC (0 to infinity) in MDR1a/b(-/-) FVB mouse at 10 mg/kg, po; format: ADME, organism-based; set-up: time infinity, dose 10 mg/kg, route oral; settings: plasma; in short: as §2
[31] = Drug uptake in human Caco2 cells assessed as intracellular level measured per mg of protein at 2 uM; format: ADME, cell-based; settings: caco-2, 2 µM; in short: as §1
[32] = Drug uptake in MDCK2-MDR1 cells assessed as intracellular level measured per mg of protein at 2 uM; format: ADME, cell-based, Canis lupus familiaris; settings: dog, mdck-ii; in short: as §1
MDR1 [33] = experiment: Drug recovery in MDCK2-MDR1 cells at 2 uM; format: ADME, cell-based, Canis lupus familiaris, MDCK-II; settings: dog, MDCK-MDR1; read-out: Drug recovery; in short: as §1
[34] = Permeability across apical to basolateral side in MDCK2 cells at 2 uM; format: ADME, cell-based, Canis lupus familiaris, MDCK-II; settings: dog, MDCK; read-out: permeability; in short: as §1
[35] = Drug elimination rate in wildtype FVB mouse at 10 mg/kg, po; format: ADME, organism-based; set-up: dose 10 mg/kg, route oral; settings: in vivo; in short: as §2

## C[C@H]1O[C@@H](O[C@H]2[C@@H](O)C[C@H](O[C@H]3[C@@H](O)C[C@H](O[C@H]4CC[C@@]5(C)[C@H](CC[C@@H]6[C@@H]5C[C@@H](O)[C@]5(C)[C@@H](C7=CC(=O)OC7)CC[C@]65O)C4)O[C@@H]3C)O[C@@H]2C)C[C@H](O)[C@@H]1O [DIGOXIN]
[1]
  Papp A→B: 1.48 ×10⁻⁶ cm/s
[2]
  efflux ratio: 21
MDR1 [3]
  efflux ratio at 2 µM: 64
MDR1 [4]
  Papp A→B at 2 µM: 0.298 ×10⁻⁶ cm/s

## CC(C)=CCC[C@](C)(O[C@@H]1O[C@H](CO)[C@@H](O)[C@H](O)[C@H]1O)[C@H]1CC[C@]2(C)[C@@H]1[C@H](O)C[C@@H]1[C@@]3(C)CC[C@H](O[C@@H]4O[C@H](CO)[C@@H](O)[C@H](O)[C@H]4O)C(C)(C)[C@@H]3CC[C@]12C
LM1
  growth inhibition (GI): inactive

## CC(C)=CCC[C@](C)(O[C@@H]1O[C@H](CO)[C@@H](O)[C@H](O)[C@H]1O)[C@H]1CC[C@]2(C)[C@@H]1[C@H](O)C[C@@H]1[C@@]3(C)CC[C@H](O)C(C)(C)[C@@H]3CC[C@]12C
[5]
  Drug uptake: 0.27 nmol/mg
[6]
  Cmax: 530 nM
[7]
  bioavailability: 5%
[8]
  half-life: 18.7 h
[9]
  Tmax: 5.6 h
MDR1 [10]
  Papp B→A at 2 µM: 33.6 ×10⁻⁶ cm/s
[11]
  Drug uptake: 0.5 nmol/mg
[12]
  MRT inf: 30.7 h
[13]
  efflux ratio at 2 µM: 26.6
[14]
  Cmax: 130 nM
[15]
  half-life: 5.87 h
[16]
  efflux ratio at 2 µM: 1.8
[17]
  Papp B→A at 2 µM: 1.13 ×10⁻⁶ cm/s
[18]
  AUC: 0.66 µM·h
[19]
  recovery at 2 µM: 85%
[20]
  k el: 1.11e-05 s⁻¹
[21]
  MRT inf: 7.82 h
MDR1 [3]
  efflux ratio at 2 µM: 18.2
[22]
  AUC(0-inf): 0.75 µM·h
[23]
  Tmax: 2.8 h
[24]
  recovery at 2 µM: 85%
[25]
  AUC: 7.7 µM·h
[26]
  Papp B→A at 2 µM: 31 ×10⁻⁶ cm/s
[27]
  Drug uptake: 0.15 nmol/mg
MDR1 [4]
  Papp A→B at 2 µM: 1.84 ×10⁻⁶ cm/s
[28]
  Papp A→B at 2 µM: 1.16 ×10⁻⁶ cm/s
[29]
  pIC50: 4.73
[30]
  AUC(0-inf): 17.6 µM·h
[31]
  Drug uptake: 0.01 nmol/mg
[32]
  Drug uptake: 0.08 nmol/mg
MDR1 [33]
  recovery at 2 µM: 85%
[34]
  Papp A→B at 2 µM: 0.58 ×10⁻⁶ cm/s
[35]
  k el: 3.61e-05 s⁻¹
